≈ marks a conversion by molar mass, not a printed value. One block for each molecule: values may come before it. Where a SMILES comes first, the peptide text is derived from it. [ ]: non-standard residue; d: D form. Orn = NCCC[C@H](N)C(=O)O
What was measured:
[1] = Stability in 25% mouse serum assessed as half life at 75 ug/ml by MALDI-TOF-MS analysis; type: ADME, cell-free
In short: (§1)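 Peptide at 75 μg/mL final in pooled mouse serum (undiluted or 25% v:v aqueous), 37 °C. Triplicate aliquots taken at 0, 30, 60, 120 and 240 min and precipitated with 3% TCA on ice for 10 min. Supernatant neutralized with NaOH and analysed by RP-HPLC on C18 with TFA-containing gradient. Amounts expressed relative to 0 min; metabolites identified by MALDI-TOF-MS.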

Escherichia coli [2] = assay: Antibacterial activity against Escherichia coli BL21 AI after 20 hrs by broth microdilution assay; type: functional
In short: (§2)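 Nutrient-broth overnight cultures diluted in 1% TSB; E. coli BL21AI 7.5 × 10^5 cells/well, M. luteus ATCC 10240 2 × 10^6 cells/well. Peptides serially 2-fold diluted in 1% TSB from 128 to typically 0.5 μg/mL. Incubation at 37 °C; A595 read after 20 ± 2 h. MIC is the lowest concentration with absorbance not above medium only. Triplicate.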

Micrococcus luteus = assay: Antibacterial activity against Micrococcus luteus ATCC 10240 after 20 hrs by broth microdilution assay; type: functional; details: ATCC 10240, 20 h; in short: as §2
Enterobacter cloacae [3] = assay: Antimicrobial activity against Enterobacter cloacae Ha089 after 20 hrs by broth microdilution method; type: functional; details: Ha089, 20 h
In short: (§3)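 Pathogens grown overnight on Columbia agar. Colonies suspended in 0.9% saline to OD 0.1, diluted 1:300 in 1% TSB, final (1-2) × 10^5 cfu/well. Peptides 2-fold serially diluted in 1% TSB from 128 to typically 0.5 μg/mL. Incubation at 37 °C; A595 read after 20 ± 2 h. MIC is the lowest concentration with absorbance not above medium only. Triplicate.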

Escherichia coli [4] = assay: Antimicrobial activity against Escherichia coli 205024 after 20 hrs by broth microdilution method; type: functional; details: Escherichia coli, 205024, 20 h; in short: as §3
Pseudomonas aeruginosa [5] = assay: Antimicrobial activity against Pseudomonas aeruginosa DSM 3227 after 20 hrs by broth microdilution method; type: functional; details: DSM 3227, 20 h
In short: (§4)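 Pathogenic strains grown overnight on Columbia agar, colonies suspended in 0.9% saline to OD 0.1, diluted 1:300 in 1% TSB; final (1-2) × 10^5 cfu/well. Peptides 2-fold serially diluted in 1% TSB from 128 μg/mL, typically to 0.5 μg/mL. Incubated 37 °C, absorbance at 595 nm after 20 ± 2 h, in triplicate; MIC = lowest concentration with absorbance not exceeding medium only.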

Klebsiella pneumoniae [6] = assay: Antimicrobial activity against Klebsiella pneumoniae 63 after 20 hrs by broth microdilution method; type: functional; details: Klebsiella pneumoniae, 63, 20 h; in short: as §4
Enterobacter cloacae [7] = assay: Antimicrobial activity against Enterobacter cloacae Ha088 after 20 hrs by broth microdilution method; type: functional; details: Ha088, 20 h; in short: as §3
Acinetobacter baumannii [8] = assay: Antimicrobial activity against Acinetobacter baumannii ICB 9250 after 20 hrs by broth microdilution method; type: functional; details: ICB 9250, 20 h; in short: as §3
Klebsiella pneumoniae [9] = assay: Antimicrobial activity against Klebsiella pneumoniae 8085 after 20 hrs by broth microdilution method; type: functional; details: Klebsiella pneumoniae, 8085, 20 h; in short: as §3
Escherichia coli [10] = assay: Antimicrobial activity against Escherichia coli 70329001 after 20 hrs by broth microdilution method; type: functional; details: Escherichia coli, 70329001, 20 h; in short: as §3
Acinetobacter baumannii [11] = assay: Antimicrobial activity against Acinetobacter baumannii ICB 14073 after 20 hrs by broth microdilution method; type: functional; details: ICB 14073, 20 h; in short: as §3
Escherichia coli [12] = assay: Antimicrobial activity against Escherichia coli 70502001 after 20 hrs by broth microdilution method; type: functional; details: Escherichia coli, 70502001, 20 h; in short: as §3
Escherichia coli [13] = assay: Antimicrobial activity against Escherichia coli 70430001 after 20 hrs by broth microdilution method; type: functional; details: Escherichia coli, 70430001, 20 h; in short: as §3
Pseudomonas aeruginosa [14] = assay: Antimicrobial activity against Pseudomonas aeruginosa 60811001 after 20 hrs by broth microdilution method; type: functional; details: Pseudomonas aeruginosa, 60811001, 20 h; in short: as §4
Acinetobacter baumannii [15] = assay: Antimicrobial activity against Acinetobacter baumannii M17 after 20 hrs by broth microdilution method; type: functional; details: M17, 20 h; in short: as §3
Klebsiella pneumoniae [16] = assay: Antimicrobial activity against Klebsiella pneumoniae 57 USA after 20 hrs by broth microdilution method; type: functional; in short: as §3
SH-SY5Y = assay: Cytotoxicity against human SH-SY5Y cells at 600 ug/ml after 24 hrs by MTT assay; type: cell-based
In short: (§5)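 HeLa (1.5 × 10^4/well, seeded overnight) or SH-SY5Y (2 × 10^4/well, differentiated 5 days with 10 μM trans-retinoic acid) in DMEM/Ham's F-12 with 5% or 15% FBS. Peptide added at 600 μg/mL for 24 h at 37 °C, 5% CO2. MTT 0.5 mg/mL for 4 h, then SDS/HCl for 16 h; A590 read against 650 nm. Normalized to PBS (100%); DMSO 12% as positive control.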

Stenotrophomonas [17] = assay: Antimicrobial activity against Stenotrophomonas ICB 7789 after 20 hrs by broth microdilution method; type: functional; details: ICB 7789, 20 h; in short: as §3
Enterobacter cloacae [18] = assay: Antimicrobial activity against Enterobacter cloacae 34654 after 20 hrs by broth microdilution method; type: functional; details: Enterobacter cloacae, 34654, 20 h; in short: as §3
Escherichia coli [19] = assay: Antimicrobial activity against Escherichia coli Neumann after 20 hrs by broth microdilution method; type: functional; in short: as §3
[20] = Stability in 100% mouse serum assessed as half life at 75 ug/ml by MALDI-TOF-MS analysis; type: ADME, cell-free; in short: as §1
Escherichia coli [21] = assay: Antimicrobial activity against Escherichia coli 8474 after 20 hrs by broth microdilution method; type: functional; details: Escherichia coli, 8474, 20 h; in short: as §3
Acinetobacter baumannii [22] = assay: Antimicrobial activity against Acinetobacter baumannii ICB 14072 after 20 hrs by broth microdilution method; type: functional; details: ICB 14072, 20 h; in short: as §3
Proteus vulgaris [23] = assay: Antimicrobial activity against Proteus vulgaris ICB 9081 after 20 hrs by broth microdilution method; type: functional; details: ICB 9081, 20 h; in short: as §3
Pseudomonas aeruginosa [24] = assay: Antimicrobial activity against Pseudomonas aeruginosa Walter after 20 hrs by broth microdilution method; type: functional; in short: as §4
Escherichia coli [25] = assay: Antimicrobial activity against Escherichia coli 455/7 after 20 hrs by broth microdilution method; type: functional; details: 455/7, 20 h; in short: as §3
Pseudomonas aeruginosa [26] = assay: Antimicrobial activity against Pseudomonas aeruginosa PAO1 after 20 hrs by broth microdilution method; type: functional; details: PAO1, 20 h; in short: as §4
Pseudomonas aeruginosa [27] = assay: Antimicrobial activity against Pseudomonas aeruginosa 70108001 after 20 hrs by broth microdilution method; type: functional; details: Pseudomonas aeruginosa, 70108001, 20 h; in short: as §4
Pseudomonas aeruginosa [28] = assay: Antimicrobial activity against Pseudomonas aeruginosa ATCC 27853 after 20 hrs by broth microdilution method; type: functional; details: ATCC 27853, 20 h; in short: as §4
Stenotrophomonas [29] = assay: Antimicrobial activity against Stenotrophomonas ICB 7569 after 20 hrs by broth microdilution method; type: functional; details: ICB 7569, 20 h; in short: as §3
Pseudomonas aeruginosa [30] = assay: Antimicrobial activity against Pseudomonas aeruginosa 61118003 after 20 hrs by broth microdilution method; type: functional; details: Pseudomonas aeruginosa, 61118003, 20 h; in short: as §4
Acinetobacter baumannii [31] = assay: Antimicrobial activity against Acinetobacter baumannii ICB 14067 after 20 hrs by broth microdilution method; type: functional; details: ICB 14067, 20 h; in short: as §3
HeLa = assay: Cytotoxicity against human HeLa cells at 600 ug/ml after 24 hrs by MTT assay; type: cell-based; in short: as §5
Escherichia coli [32] = assay: Antimicrobial activity against Escherichia coli 70419002 after 20 hrs by broth microdilution method; type: functional; details: Escherichia coli, 70419002, 20 h; in short: as §3
Stenotrophomonas [33] = assay: Antimicrobial activity against Stenotrophomonas ICB 308054 after 20 hrs by broth microdilution method; type: functional; details: ICB 308054, 20 h; in short: as §3
Proteus vulgaris [34] = assay: Antimicrobial activity against Proteus vulgaris ICB 9095 after 20 hrs by broth microdilution method; type: functional; details: ICB 9095, 20 h; in short: as §3
Pseudomonas aeruginosa [35] = assay: Antimicrobial activity against Pseudomonas aeruginosa 60909001 after 20 hrs by broth microdilution method; type: functional; details: Pseudomonas aeruginosa, 60909001, 20 h; in short: as §4
Klebsiella pneumoniae [36] = assay: Antimicrobial activity against Klebsiella pneumoniae ATCC 12657 after 20 hrs by broth microdilution method; type: functional; details: ATCC 12657, 20 h; in short: as §3
Enterobacter cloacae [37] = assay: Antimicrobial activity against Enterobacter cloacae Ha185 after 20 hrs by broth microdilution method; type: functional; details: Ha185, 20 h; in short: as §4
Enterobacter cloacae [38] = assay: Antimicrobial activity against Enterobacter cloacae Ha89 after 20 hrs by broth microdilution method; type: functional; details: Ha89, 20 h; in short: as §3
Klebsiella pneumoniae [39] = assay: Antimicrobial activity against Klebsiella pneumoniae ATCC 27799 after 20 hrs by broth microdilution method; type: functional; details: ATCC 27799, 20 h; in short: as §4
Klebsiella pneumoniae [40] = assay: Antimicrobial activity against Klebsiella pneumoniae DSM 681 after 20 hrs by broth microdilution method; type: functional; details: DSM 681, 20 h; in short: as §3

- half-life at 75 ug/ml [1]: < 30 min
- MIC (Escherichia coli [2]): 32 µg/mL
- MIC (Micrococcus luteus): 64 µg/mL
Molecule: H-VDKPPYLPRPRPPRRIYNR-OH

Molecule: CC[C@H](C)[C@H](NC(=O)[C@H](CCCN)NC(=O)[C@H](CCCNC(=N)N)NC(=O)[C@@H]1CCCN1C(=O)[C@@H]1CCCN1C(=O)[C@H](CCCNC(=N)N)NC(=O)[C@@H]1CCCN1C(=O)[C@H](CCCNC(=N)N)NC(=O)[C@@H]1CCCN1C(=O)[C@H](CC(C)C)NC(=O)[C@H](Cc1ccc(O)cc1)NC(=O)[C@@H]1CCCN1C(=O)[C@@H]1CCCN1C(=O)[C@H](CCCCN)NC(=O)[C@H](CC(=O)O)NC(=O)[C@@H](N)C(C)C)C(=O)N[C@@H](Cc1ccc(O)cc1)C(=O)N[C@@H](CC(N)=O)C(=O)N[C@@H](CCCN)C(N)=O (H-VDKPPYLPRPRPPR[Orn]IYN[Orn]-NH2)
- MIC (Enterobacter cloacae [3]): 0.25 µg/mL (≈ 0.108 µM)
- MIC (Escherichia coli [4]): 1 µg/mL (≈ 0.434 µM)
- MIC (Pseudomonas aeruginosa [5]): 4 µg/mL (≈ 1.73 µM)
- MIC (Klebsiella pneumoniae [6]): 2 µg/mL (≈ 0.867 µM)
- MIC (Escherichia coli [2]): 8 µg/mL (≈ 3.47 µM)
- MIC (Enterobacter cloacae [7]): 0.25 µg/mL (≈ 0.108 µM)
- MIC (Acinetobacter baumannii [8]): 0.5 µg/mL (≈ 0.217 µM)
- MIC (Klebsiella pneumoniae [9]): 0.5 µg/mL (≈ 0.217 µM)
- MIC (Escherichia coli [10]): 1 µg/mL (≈ 0.434 µM)
- MIC (Acinetobacter baumannii [11]): 1 µg/mL (≈ 0.434 µM)
- MIC (Escherichia coli [12]): 1 µg/mL (≈ 0.434 µM)
- MIC (Escherichia coli [13]): 0.5 µg/mL (≈ 0.217 µM)
- MIC (Pseudomonas aeruginosa [14]): 2 µg/mL (≈ 0.867 µM)
- MIC (Acinetobacter baumannii [15]): 1 µg/mL (≈ 0.434 µM)
- MIC (Klebsiella pneumoniae [16]): 0.5 µg/mL (≈ 0.217 µM)
- Activity (SH-SY5Y): Non-toxic
- MIC (Stenotrophomonas [17]): 32 µg/mL (≈ 13.9 µM)
- MIC (Enterobacter cloacae [18]): 0.5 µg/mL (≈ 0.217 µM)
- MIC (Escherichia coli [19]): 0.5 µg/mL (≈ 0.217 µM)
- half-life at 75 ug/ml [20]: 180 min
- MIC (Escherichia coli [21]): 0.5 µg/mL (≈ 0.217 µM)
- MIC (Acinetobacter baumannii [22]): 1 µg/mL (≈ 0.434 µM)
- MIC (Proteus vulgaris [23]): 8 µg/mL (≈ 3.47 µM)
- MIC (Micrococcus luteus): 8 µg/mL (≈ 3.47 µM)
- MIC (Pseudomonas aeruginosa [24]): 4 µg/mL (≈ 1.73 µM)
- MIC (Escherichia coli [25]): 0.5 µg/mL (≈ 0.217 µM)
- MIC (Pseudomonas aeruginosa [26]): 2 µg/mL (≈ 0.867 µM)
- MIC (Pseudomonas aeruginosa [27]): 2 µg/mL (≈ 0.867 µM)
- MIC (Pseudomonas aeruginosa [28]): 2 µg/mL (≈ 0.867 µM)
- MIC (Stenotrophomonas [29]): 16 µg/mL (≈ 6.94 µM)
- MIC (Pseudomonas aeruginosa [30]): 1 µg/mL (≈ 0.434 µM)
- MIC (Acinetobacter baumannii [31]): 1 µg/mL (≈ 0.434 µM)
- Activity (HeLa): Non-toxic
- MIC (Escherichia coli [32]): 2 µg/mL (≈ 0.867 µM)
- MIC (Stenotrophomonas [33]): 32 µg/mL (≈ 13.9 µM)
- MIC (Proteus vulgaris [34]): 4 µg/mL (≈ 1.73 µM)
- MIC (Pseudomonas aeruginosa [35]): 1 µg/mL (≈ 0.434 µM)
- MIC (Klebsiella pneumoniae [36]): 0.5 µg/mL (≈ 0.217 µM)
- MIC (Enterobacter cloacae [37]): 0.5 µg/mL (≈ 0.217 µM)
- MIC (Enterobacter cloacae [38]): 0.25 µg/mL (≈ 0.108 µM)
- MIC (Klebsiella pneumoniae [39]): 1 µg/mL (≈ 0.434 µM)
- MIC (Klebsiella pneumoniae [40]): 0.5 µg/mL (≈ 0.217 µM)

Source: ChEMBL document CHEMBL1155452, “Oncocin (VDKPPYLPRPRPPRRIYNR-NH2): a novel antibacterial peptide optimized against gram-negative human pathogens” (J Med Chem, 2010)
